Consider two compounds from publication PMC5159748 (Archives of biochemistry and biophysics, 2016).

The target of experiment [1] is T1, K346 (Drosophila kinesin-1 motor domain; apo-K346) (Drosophila melanogaster, UniProt P17210).
T1 sequence (P17210 2-346): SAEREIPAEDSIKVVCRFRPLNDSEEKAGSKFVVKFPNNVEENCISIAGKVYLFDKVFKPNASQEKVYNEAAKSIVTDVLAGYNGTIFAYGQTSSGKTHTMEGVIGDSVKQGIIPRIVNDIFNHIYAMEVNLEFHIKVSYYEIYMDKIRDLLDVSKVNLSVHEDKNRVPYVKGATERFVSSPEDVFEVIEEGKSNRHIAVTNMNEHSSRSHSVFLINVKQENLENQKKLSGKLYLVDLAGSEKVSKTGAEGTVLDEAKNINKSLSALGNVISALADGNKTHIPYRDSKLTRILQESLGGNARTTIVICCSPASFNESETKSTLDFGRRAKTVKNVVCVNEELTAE
The experiment can be described thus: stopped-flow FRET. Format: binding. An outline of the steps:
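Apo-K346 (Tev-cleaved, ADP-stripped) at 25 °C in A25 buffer (pH 6.9) with 50 mM KCl and glycerol as indicated. FRET from tyrosines to mdADP: excitation 280 nm, 418 nm long-pass emission. Association: stopped-flow mixing with ≥10-fold excess mdADP, kon = kobs/[mdADP]. Release: 0.84 μM E•mdADP chased with 400 μM MgATP, single-exponential fit. SD from ≥3 transients.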

In experiment [2] the target is Microtubules prepared from porcine tubulin, stabilized with paclitaxel (porcine) (UniProt P02550). The experiment in a line: turbidity increase.

The term Kd denotes a measure of binding affinity in units of concentration. Read a low Kd as higher affinity.

`CNc1ccccc1C(=O)O[C@H]1C[C@H](n2cnc3c(N)ncnc32)O[C@@H]1COP(=O)(O)OP(=O)(O)O` [mdADP] came in with a Kd in experiment [1] of 2 nM.

“K346, monomeric Drosophila kinesin-1 motor domain (amino acids 2-346) (from UniProt P17210 2-346) (domain or fragment)” showed a Kd in experiment [2] of 1800 nM.
